FLuc stim CS: FLuc activators, initial screening, artefact control for FLuc-dependent activation tests, biochemical, ATPlite luminescence. Luciferin 4-monooxygenase (Photinus pyralis), P08659. ATPlite luciferase biochemical, 10 min; 0 = ATP-free wells, 1 = DMSO control. activation factor at 10 µM. 200,000 tested, under 10 active;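 active means luciferase activation factor, scaled between plate controls, of at least 2 with compound at 10 µM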
Target sequence (P08659 whole entry, looked up): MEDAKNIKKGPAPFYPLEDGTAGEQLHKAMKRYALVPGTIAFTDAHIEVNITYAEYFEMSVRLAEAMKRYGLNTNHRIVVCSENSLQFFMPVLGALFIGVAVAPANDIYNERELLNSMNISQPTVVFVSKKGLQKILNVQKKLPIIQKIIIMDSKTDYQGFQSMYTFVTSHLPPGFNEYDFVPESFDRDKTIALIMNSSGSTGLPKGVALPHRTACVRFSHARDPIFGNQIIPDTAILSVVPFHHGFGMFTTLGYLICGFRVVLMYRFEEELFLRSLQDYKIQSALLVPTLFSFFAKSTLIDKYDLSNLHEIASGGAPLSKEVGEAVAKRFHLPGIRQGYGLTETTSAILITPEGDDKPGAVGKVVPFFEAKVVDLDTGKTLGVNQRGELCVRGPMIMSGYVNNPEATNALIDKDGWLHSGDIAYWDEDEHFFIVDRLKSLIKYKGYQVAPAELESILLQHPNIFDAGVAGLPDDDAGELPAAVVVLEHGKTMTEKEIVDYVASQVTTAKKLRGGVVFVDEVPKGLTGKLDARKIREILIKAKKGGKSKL
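Assay system: Luciferase/luciferin reagent mix; Medium: PBS as buffer for the ATP substrate; Dosing: test compounds dosed from 2 mM stocks in 100% DMSO; Times: 10 min, room temperature; Signal: luminescence from luciferase reaction; Read-out: luciferase activation; Controls: No-ATP low control, compound-free enzyme-plus-ATP high control.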
NF-kB expr up: activators of NF-kB expression in neurons, primary screen, cell-based, HTS; human neuronal cells, NF-kB reporter expression; stronger effect = higher value; fold change at 12.5 µM; 190,000 compounds, 1.6% hits; in the data active means fold change above about 3.3
STAT1 activator: STAT1 signaling activators, primary screen, cell-based, HTS, luciferase reporter. activation (% of control), % at 5.5 µM. 200,000 compounds, 2.6% hits. NIH 3T3 STAT1-luciferase reporter, IFN-gamma, luminescence; 100% = IFN-gamma alone, no compound. AID 932, 2007;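 active means activation above the screen-wide mean activation plus 3 SD, cut at about 130% in these data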
Pf gametocyte: late stage P. falciparum gametocyte viability inhibitors, primary screen, ATP luminescence, HTS; inhibition, % at 10.9 µM; 150,000 compounds, 0.065% hits; AID 743093, 2013; P. falciparum stage V gametocytes, 24 h;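 active means inhibition above the mean plus 3 SD of compounds within the control limits, set per campaign, cut at about 38% in these data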
APP 5'UTR act: activators of APP 5'UTR luciferase reporter, primary screen, SH-SY5Y cells; SH-SY5Y APP 5'UTR luciferase reporter, luminescence; zero percent = DMSO vehicle wells; activation, % at 2 µM; 190,000 compounds, 1% hits; AID 1276, 2008;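 active means activation above a set limit, based on mean plus 3 SD of controls, cut at about 140% in these data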
FLuc inhib CS: firefly luciferase enzyme inhibitors, primary screen, artefact control for luciferase-based inhibitor screens, biochemical, luminescence, ATPLite | 10 min | inhibition, % at 10 µM | 200,000 compounds, 1.5% hits;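 active means inhibition above about 50% when tested at 10 µM, limit read from the data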
Large screens that a line does not name were inactive. Hits are enriched below; roughly 3.5% of the tested compounds scored in any of these assays.

CN1C2C=C3C(C#N)=C(N)C(C#N)(C#N)[C@H](c4c(F)cccc4F)[C@H]3C1CC2 (some centres undefined)	none (no result: Pf gametocyte)
Cc1c(NC(=O)COC(=O)c2cc(-c3ccc(-c4ccccc4)cc3)nc3ccccc23)c(=O)n(-c2ccccc2)n1C	NF-kB expr up 4.1, STAT1 activator 146, FLuc inhib CS 85
N#C/C(=C\c1ccc(N2CCOCC2)o1)C(=O)Nc1ccc(O)cc1	FLuc inhib CS 50
CCC(c1nnnn1C(C)(C)C)N(CCOC)Cc1cc2cccc(C)c2n2nnnc12 (centres undefined)	none (no result: Pf gametocyte)
O=C(Nc1ccc2c(c1)OCCO2)c1ccc(Br)o1	NF-kB expr up 4.9, APP 5'UTR act 136, FLuc inhib CS 82 (no result: Pf gametocyte)
Cc1ccc(NC(=O)c2cc3ccccc3o2)cc1S(=O)(=O)N(C)C	NF-kB expr up 5.2, STAT1 activator 143, FLuc inhib CS 72
CCC(=O)N(Cc1ccco1)c1nc(-c2ccc(OC)cc2)cs1	none (no result: Pf gametocyte, APP 5'UTR act)
O=S(=O)([O-])C/C(=C\c1ccc(Cl)cc1)c1cc[n+](CCO)cc1	none
N#C/C(=C(/O)COC(=O)CSc1ccc2ccccc2c1)c1nc2ccccc2[nH]1	NF-kB expr up 3.5 (no result: Pf gametocyte)
Fc1ccc(N/N=C/c2ccc(N3CCOCC3)cc2)c(F)c1	NF-kB expr up 3.6, STAT1 activator 131
CCOC(=O)c1ccc(NC(=O)Nc2ncccc2C)cc1	none
COc1ccc(NC(=O)C2CCCN(S(=O)(=O)c3c(C)[nH]c(=O)[nH]c3=O)C2)cc1Cl (centres undefined)	none
O=[N+]([O-])c1ccccc1Nc1nc(-c2cccnc2)cs1	none (no result: FLuc stim CS, NF-kB expr up, STAT1 activator, APP 5'UTR act, FLuc inhib CS)
CCc1nnc(N2C(=O)c3ccccc3C2(O)c2ccccc2)s1 (centres undefined)	none (no result: FLuc stim CS, NF-kB expr up, STAT1 activator, APP 5'UTR act, FLuc inhib CS)
Cn1/c(=N/N=C/c2ccc([N+](=O)[O-])cc2)sc2ccccc21	STAT1 activator 132 (no result: Pf gametocyte)
O=C(Nc1nc2ccccc2s1)c1ccc(F)cc1	NF-kB expr up 9, APP 5'UTR act 173, FLuc inhib CS 64
N#CC1=C2C=CC=CN2CC1=O	STAT1 activator 144 (no result: Pf gametocyte)
c1c2c(cc3sc(N4CCOCC4)nc13)OCCO2	FLuc inhib CS 84
N/C(=N\OC(=O)C12CC3CC(CC(C3)C1)C2)c1ccccn1	STAT1 activator 142, FLuc inhib CS 66
Cc1cc2nc(-c3ccc(SCC(=O)Nc4ccc(S(=O)(=O)N5CCCC5)cc4)nc3)[nH]c2cc1C	STAT1 activator 140, APP 5'UTR act 153, FLuc inhib CS 72 (no result: Pf gametocyte)
CC(C)(C)c1cc(CNC2CS(=O)(=O)C[C@@H]2O)cc(C(C)(C)C)c1O (some centres undefined)	none (no result: Pf gametocyte, APP 5'UTR act)
COC(=O)c1sc(NC(=S)NC(=O)c2ccccc2Cl)nc1C	FLuc inhib CS 67
Nc1ccccc1C(=O)/C=C/c1ccc2c(c1)OCO2	NF-kB expr up 7.2, FLuc inhib CS 62
O=C(Nc1ncc(Cc2ccccc2)s1)C1=NCCN1	Pf gametocyte 38
NC(=O)c1cc2ccc(O)cc2oc1=Nc1ccccc1	STAT1 activator 130.5
CCCC(C)NC(=O)C1c2ccccc2Oc2ccccc21 (centres undefined)	none (no result: FLuc stim CS, NF-kB expr up, STAT1 activator, APP 5'UTR act, FLuc inhib CS)
CCOc1ccc(NC(=S)N(CCc2c(C)[nH]c3ccccc23)Cc2ccco2)cc1	none (no result: Pf gametocyte)
CCSC1=N/C(=C\c2ccc3c(c2)OCO3)C(=O)S1	none
Nc1ccc2nc(N3CCOCC3)sc2c1	none
CCOc1ccc(/C=N/O)cc1	none (no result: Pf gametocyte)
CCOC(=O)[C@H]1[C@H]2COc3cc(OC)ccc3[C@@H]2N2C(=O)c3ccc(C)cc3NC(=O)[C@@]12C	Pf gametocyte 39 (no result: FLuc stim CS, NF-kB expr up, STAT1 activator, APP 5'UTR act, FLuc inhib CS)
CC(C)CCN1C(=O)c2cccc3c(N)ccc(c23)C1=O	none (no result: FLuc stim CS, NF-kB expr up, STAT1 activator, APP 5'UTR act, FLuc inhib CS)
CC(C)(C)c1csc(NC(=O)c2ccncc2)n1	none (no result: Pf gametocyte)
COc1ccccc1Nc1cc(C)nc2c(C)ccc([N+](=O)[O-])c12	none
Cc1cc(C)c2oc(-c3cccc(N)c3)nc2c1	none (no result: FLuc stim CS, NF-kB expr up, STAT1 activator, APP 5'UTR act, FLuc inhib CS)
O=C(Nc1ccc2c(c1)OCCO2)c1cc2ccccc2o1	NF-kB expr up 9.2, APP 5'UTR act 225, FLuc inhib CS 92 (no result: Pf gametocyte)
CSc1nsc(SCC(=O)N2CCCCC2)n1	STAT1 activator 130 (no result: Pf gametocyte)
COC(=O)C1=C[C@@H](C(=O)OC)[C@@H]2C3=C(C(=O)[C@@]2(C)NC(=O)c2ccccc2)[C@H](C)C(C(=O)OC)=C(C(=O)OC)[C@@H]3C1	none (no result: FLuc stim CS, NF-kB expr up, STAT1 activator, APP 5'UTR act, FLuc inhib CS)
Cc1cc(C(=O)Nc2ccccc2Cl)c2ccccc2n1	none (no result: FLuc stim CS, NF-kB expr up, STAT1 activator, APP 5'UTR act, FLuc inhib CS)
CCc1nnc(NC(=O)CSc2ccc(-c3nc4ccc(C)cc4[nH]3)cn2)s1	APP 5'UTR act 138, FLuc inhib CS 58
CCc1nc2ccc(C(=O)O)cc2nc1CC	NF-kB expr up 6.1 (no result: Pf gametocyte)
O=C(Nc1cccc(-c2cnc3ccccc3n2)c1)c1ccco1	none (no result: Pf gametocyte, APP 5'UTR act)
CC(=O)Oc1ccc2c(c1)C(=O)c1ccccc1CO2	FLuc inhib CS 65.6 (no result: Pf gametocyte)
OCC1(CCOc2ccccc2)CCN(CCCn2cccn2)CC1	none
Cc1nc([N+](=O)[O-])c(C(=O)O)n1C	none
CC(NCC(c1ccco1)N1CCCCC1)C(=O)NC1CCCC1 (centres undefined)	FLuc inhib CS 74 (no result: Pf gametocyte)
CCCCNC(=O)C1CC(c2cccc([N+](=O)[O-])c2)=NO1 (centres undefined)	NF-kB expr up 3.5, STAT1 activator 140 (no result: Pf gametocyte)
CSC(=S)N/N=C/c1ccccc1	none
Nc1ccc2c(c1)C/C(=C/c1ccco1)C2=O	STAT1 activator 210.2, APP 5'UTR act 188.6, FLuc inhib CS 87.4
C/C(=N\Nc1ccc(F)cc1F)c1ccc(N2CCOCC2)cc1	none
O=[N+]([O-])c1ccc(-c2nc(=S)c3c(o2)CCCC3)cc1	none
O=C(N/N=C/c1ccc[nH]1)c1ccc2c(c1)OCO2	FLuc inhib CS 73 (no result: Pf gametocyte)
O=C(O)c1ccccc1N(c1ccccc1)c1ccccc1	none (no result: FLuc stim CS, NF-kB expr up, STAT1 activator, APP 5'UTR act, FLuc inhib CS)
Cc1ccc(-n2[nH]c3c4c(ccc3c2=O)C(=O)c2ccccc2C4=O)cc1	Pf gametocyte 61
O=C(NC1C(=O)NNC1c1ccccc1)c1ccc(F)cc1 (centres undefined)	STAT1 activator 129 (no result: Pf gametocyte)
CC1CCC/C(=N\NC(=S)Nc2ccccc2)C1 (centres undefined)	none (no result: Pf gametocyte)
CC(=O)c1c(O)cc(=O)oc1-c1ccc(C)cc1	none (no result: FLuc stim CS, NF-kB expr up, STAT1 activator, APP 5'UTR act, FLuc inhib CS)
O=C1/C(=C/c2ccco2)CCc2ccccc21	APP 5'UTR act 164.5, FLuc inhib CS 60.6
O=C(O)c1ccc(N=c2oc3cc(O)ccc3cc2C(=O)NCc2ccccc2)cc1	Pf gametocyte 42.2
O=[N+]([O-])c1cccnc1N1CCCCC1	none
COCCn1c(C)cc(C(=O)CSc2n[nH]c(N)n2)c1C	none (no result: Pf gametocyte)
CCOc1ccc(OCc2ccc(C(=O)N(CC)CC)cc2)cc1	none

Screening results from PubChem.
